For assay [1], the target named is Cholinesterase (Homo sapiens, UniProt P06276). The assay can be described thus: Irreversible inhibition of human plasma BuChE assessed as second order carbamylation rate constant using S-butyrylthiocholine iodide as substrate preincubated up to 45 mins followed by substrate addition measured after 5 mins. To be noted: read-out: kon (M-1-s-1). A digest of the protocol:
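Diluted human plasma BChE was preincubated for 1–45 min with inhibitor at 5×10^-9, 1×10^-8, 2.5×10^-8 and 5×10^-8 M. Residual Ellman activity with BTCh at pH 8 was normalised to a water control. kobs came from a one-phase exponential fit; k_I1 came from the slope of kobs versus concentration.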

The target of assay [2] is Cholinesterase (Equus caballus, UniProt P81908). The assay can be described thus: Irreversible inhibition of equine serum BuChE assessed as second order carbamylation rate constant using S-butyrylthiocholine iodide as substrate preincubated up to 45 mins followed by substrate addition measured after 5 mins. To be noted: read-out: kon (M-1-s-1). A digest of the protocol: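 Equine BChE, pH 8, 37°C, was preincubated for 1, 2, 4, 8, 15, 30 and 45 min with inhibitor at 1×10^-7 to 5×10^-6 M (seven levels). Residual activity was read by Ellman with BTCh and normalised to a water control at each time. kobs came from a one-phase exponential decay fit; k_I1 came from the linear kobs versus concentration relation.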
Cholinesterase (Equus caballus, UniProt P81908), sequence (P81908 whole entry): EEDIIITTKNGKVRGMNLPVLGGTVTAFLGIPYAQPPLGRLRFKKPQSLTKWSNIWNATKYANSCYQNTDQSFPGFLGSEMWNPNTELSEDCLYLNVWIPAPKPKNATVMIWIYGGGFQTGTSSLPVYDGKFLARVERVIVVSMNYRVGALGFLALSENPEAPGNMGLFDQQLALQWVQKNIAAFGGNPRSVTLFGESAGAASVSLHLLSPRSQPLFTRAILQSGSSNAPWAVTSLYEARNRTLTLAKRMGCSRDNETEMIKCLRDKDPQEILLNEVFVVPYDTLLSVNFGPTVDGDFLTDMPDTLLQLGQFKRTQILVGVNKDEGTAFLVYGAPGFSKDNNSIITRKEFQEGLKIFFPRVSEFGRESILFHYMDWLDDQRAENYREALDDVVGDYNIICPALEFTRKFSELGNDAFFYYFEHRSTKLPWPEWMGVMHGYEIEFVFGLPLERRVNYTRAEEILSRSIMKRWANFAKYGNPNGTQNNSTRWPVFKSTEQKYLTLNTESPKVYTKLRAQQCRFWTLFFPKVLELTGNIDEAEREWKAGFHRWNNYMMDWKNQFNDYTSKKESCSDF

Cholinesterase (Homo sapiens, UniProt P06276), sequence (P06276 whole entry): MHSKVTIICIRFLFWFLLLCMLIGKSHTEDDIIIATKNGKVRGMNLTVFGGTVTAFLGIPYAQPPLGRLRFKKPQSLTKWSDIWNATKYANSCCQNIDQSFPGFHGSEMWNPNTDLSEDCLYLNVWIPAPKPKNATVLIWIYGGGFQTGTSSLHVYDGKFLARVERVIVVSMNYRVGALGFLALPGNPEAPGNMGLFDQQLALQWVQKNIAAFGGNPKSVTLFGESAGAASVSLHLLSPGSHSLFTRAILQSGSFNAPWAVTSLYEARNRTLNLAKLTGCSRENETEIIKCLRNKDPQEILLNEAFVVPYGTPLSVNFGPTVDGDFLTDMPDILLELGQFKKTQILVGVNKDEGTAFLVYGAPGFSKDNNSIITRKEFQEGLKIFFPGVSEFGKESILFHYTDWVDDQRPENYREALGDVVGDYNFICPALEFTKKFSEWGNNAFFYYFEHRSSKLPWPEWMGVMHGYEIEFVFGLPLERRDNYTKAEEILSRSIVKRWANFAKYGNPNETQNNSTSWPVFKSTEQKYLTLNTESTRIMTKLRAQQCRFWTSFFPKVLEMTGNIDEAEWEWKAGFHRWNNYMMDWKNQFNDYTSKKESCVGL

On to `CCC(C)(C)NCC(O)c1cc(OC(=O)N(C)C)cc(OC(=O)N(C)C)c1` (centres undefined), for which the kon in assay [1] was 100000 M⁻¹ s⁻¹; in assay [2], 2370 M⁻¹ s⁻¹.

Take `CCN(C)C(=O)Oc1cc(OC(=O)N(C)CC)cc(C(O)CNC(C)(C)CC)c1` (centres undefined): the kon stood at 122000 M⁻¹ s⁻¹ in assay [1] and 2480 M⁻¹ s⁻¹ in assay [2].

For the origin of these results see BindingDB's records for doi:10.1016/j.ejmech.2016.08.061 (South China University of Technology, 2017).
